Reference: ChEMBL document CHEMBL1153965, “Inhibitors of hepatitis C virus NS3/4A: alpha-ketoamide based macrocyclic inhibitors” (Bioorg Med Chem Lett, 2009)
One block for each compound: values may come before it.

How the values were obtained:
[1] = Inhibition of full length HCV NS3/4A protease by TRF assay; set-up: species or system Hepacivirus hominis
[2] = system: Hepatitis C virus; assay: Antiviral activity against HCV replication infected in human HuH7 cells after 96 hrs by replicon assay in presence of 10% FCS; format: functional, organism-based, Hepacivirus hominis, Huh-7
In short: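 Compounds incubated with replicon cells at 37 °C for 96 h in medium containing 10% FCS, with inhibition of replication read out to give EC50.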

[3] = Cytotoxicity against human HuH7 cells; format: cell-based, Huh-7
[4] = Cmax in Wistar rat at 5 mg/kg, po; format: ADME, organism-based; set-up: dose 5 mg/kg, route oral; conditions: in vivo
In short: (§1)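 Male Wistar rats dosed orally at 5 mg/kg in PEG 400 vehicle, with plasma exposure measured. Values are geometric means from 3 animals.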

[5] = Drug level in Wistar rat liver at 5 mg/kg, po after 4 hrs; format: ADME, organism-based; set-up: dose 5 mg/kg, route oral; conditions: read-out: Drug uptake
[6] = AUC (0 to infinity) in Wistar rat plasma at 5 mg/kg, po; format: ADME, organism-based; set-up: time infinity, dose 5 mg/kg, route oral; in short: as §1
[7] = system: Hepatitis C virus; assay: Antiviral activity against HCV replication infected in human HuH7 cells after 48 hrs by replicon assay in presence of 2% FCS; conditions: Huh-7, 48 h
[8] = Oral bioavailability in Wistar rat at 5 mg/kg; format: ADME, organism-based; conditions: in vivo
[9] = system: Hepatitis C virus; assay: Antiviral activity against HCV replication infected in human HuH7 cells after 72 hrs by replicon assay in presence of 5% FCS; conditions: Huh-7, 72 h

SMILES: CCC[C@H](NC(=O)[C@@H]1C[C@@H]2CN1C(=O)[C@H](C(C)(C)C)NC(=O)OCCCCCCc1cccc3c1CN(C3)C(=O)O2)C(=O)C(=O)NC(C)CC (stereo not given in full)
- Ki [1]: 66 nM
- EC50 ([2]; Hepatitis C virus, Huh-7, 96 h): 520 nM
- CC50 [3]: > 50000 nM

SMILES: C=CCNC(=O)C(=O)[C@H](CCC)NC(=O)[C@@H]1C[C@@H]2CN1C(=O)[C@H](C(C)(C)C)NC(=O)OCCCCCCc1cccc3c1CN(C3)C(=O)O2
- Cmax [4]: 160 nM
- Ki [1]: 71 nM
- concentration at 4 h [5]: 480 nM
- EC50 ([2]; Hepatitis C virus, Huh-7, 96 h): 550 nM
- AUC(0-inf) [6]: 0.58 µM·h
- CC50 [3]: > 50000 nM

SMILES: CC(C)(C)NC(=O)N[C@H](C(=O)N1C[C@H]2[C@@H]([C@H]1C(=O)NC(CC1CCC1)C(=O)C(N)=O)C2(C)C)C(C)(C)C (stereo not given in full) [BOCEPREVIR]
- EC50 [9]: 200 nM
- Cmax [4]: 130 nM
- Ki [1]: 35 nM
- AUC(0-inf) [6]: 0.21 µM·h
- CC50 [3]: > 50000 nM
- bioavailability [8]: 3.5%

SMILES: CCC[C@H](NC(=O)[C@@H]1C[C@@H]2CN1C(=O)[C@H](C(C)(C)C)NC(=O)OCCCCCCc1cccc3c1CN(C3)C(=O)O2)C(=O)C(=O)NCc1ccccn1
- Ki [1]: 176 nM
- EC50 ([2]; Hepatitis C virus, Huh-7, 96 h): 790 nM
- CC50 [3]: > 50000 nM

SMILES: CCC[C@H](NC(=O)[C@@H]1C[C@@H]2CN1C(=O)[C@H](C(C)(C)C)NC(=O)OCCCCCc1cccc3c1CN(C3)C(=O)O2)C(=O)C(=O)NC1CC1
- Ki [1]: 83 nM
- EC50 ([2]; Hepatitis C virus, Huh-7, 96 h): 600 nM
- CC50 [3]: > 50000 nM

The next lines start with results.

- Ki [1]: 242 nM
- EC50 ([2]; Hepatitis C virus, Huh-7, 96 h): 1320 nM
SMILES: CCC[C@H](NC(=O)[C@@H]1C[C@@H]2CN1C(=O)[C@H](C(C)(C)C)NC(=O)OCCCCCCc1cccc3c1CN(C3)C(=O)O2)C(=O)C(=O)NCc1ccccc1
- CC50 [3]: > 50000 nM

- Ki [1]: > 2900 nM
- EC50 ([2]; huh-7): > 6250 nM
SMILES: CCC(C)NC(=O)C(=O)C(CC(F)F)NC(=O)[C@@H]1C[C@@H]2CN1C(=O)[C@H](C(C)(C)C)NC(=O)OCCCCCCc1cccc3c1CN(C3)C(=O)O2 (single isomer, unassigned; diastereomer 2)

- Ki [1]: 110 nM
- concentration at 4 h [5]: 810 nM
- EC50 ([2]; Hepatitis C virus, Huh-7, 96 h): 1600 nM
- AUC(0-inf) [6]: 1.54 µM·h
- EC50 [7]: 354 nM
- bioavailability [8]: 34.8%
SMILES: CCC[C@H](NC(=O)[C@@H]1[C@H]2CCC[C@H]2CN1C(=O)[C@@H](NC(=O)[C@@H](NC(=O)c1cnccn1)C1CCCCC1)C(C)(C)C)C(=O)C(=O)NC1CC1 [TELAPREVIR]
- CC50 [3]: > 50000 nM

- Ki [1]: 78 nM
- EC50 ([2]; Hepatitis C virus, Huh-7, 96 h): 1050 nM
SMILES: CCC[C@H](NC(=O)[C@@H]1C[C@@H]2CN1C(=O)[C@H](C(C)(C)C)NC(=O)OCCCCCCc1cccc3c1CN(C3)C(=O)O2)C(=O)C(=O)NC1CCCC1
- CC50 [3]: > 50000 nM

- Ki [1]: 140 nM
- EC50 ([2]; Hepatitis C virus, Huh-7, 96 h): > 500 nM
SMILES: CCC[C@H](NC(=O)[C@@H]1C[C@@H]2CN1C(=O)[C@H](C(C)(C)C)NC(=O)OCCCCCCc1cccc3c1CN(C3)C(=O)O2)C(=O)C(=O)NC(C)c1ccccc1 (stereo not given in full)
- CC50 [3]: > 50000 nM

- Ki [1]: 140 nM
- EC50 ([2]; Hepatitis C virus, Huh-7, 96 h): 940 nM
SMILES: CCC[C@H](NC(=O)[C@@H]1C[C@@H]2CN1C(=O)[C@H](C(C)(C)C)NC(=O)OCCCCCCc1cccc3c1CN(C3)C(=O)O2)C(=O)C(=O)NC1CCC1
- CC50 [3]: > 50000 nM

- Ki [1]: 2400 nM
- EC50 ([2]; Hepatitis C virus, Huh-7, 96 h): > 12500 nM
SMILES: CCC(C)NC(=O)C(=O)C(CC(F)F)NC(=O)[C@@H]1C[C@@H]2CN1C(=O)[C@H](C(C)(C)C)NC(=O)OCCCCCCc1cccc3c1CN(C3)C(=O)O2 (single isomer, unassigned; diastereomer 1)
- CC50 [3]: > 50000 nM
